Source: ChEMBL document CHEMBL1152955, “Synthetic resveratrol aliphatic acid inhibits TLR2-mediated apoptosis and an involvement of Akt/GSK3beta pathway” (Bioorg Med Chem, 2009)
Active and inactive are the calls of the source. No cut-off for these calls is given here.

Tests used:
HEK293 [1] = test: Inhibition of TLR2 expression in human HEK293 cells at 10 uM treated for 24 hrs measured after serum deprivation by Western blotting; assay type: functional, cell-based
Procedure, shortened: (§1)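 HEK293 and TLR2-stably-transfected HEK293 cells in RPMI-1640 with 10% heat-inactivated FBS, 37 °C, 5% CO2; compound at 0, 10 or 100 uM for 24 h, then serum deprivation for 0, 12 or 24 h. Equal cell numbers lysed in RIPA buffer, 12% SDS-PAGE, nitrocellulose, anti-TLR2 immunoblot with GAPDH antibody, chemiluminescent detection; mean ± SEM of three independent experiments.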

HEK293 [2] = test: Inhibition of TLR2 expression in human HEK293 cells at 100 uM treated for 24 hrs measured after serum deprivation by Western blotting; assay type: functional, cell-based; procedure, shortened: as §1
HEK293 [3] = test: Inhibition of TLR2 expression in human HEK293 cells stably transfected with TLR2 at 10 uM treated for 24 hrs measured after serum deprivation by Western blotting; assay type: functional, cell-based; procedure, shortened: as §1
HEK293 [4] = test: Inhibition of TLR2 expression in human HEK293 cells stably transfected with TLR2 at 100 uM treated for 24 hrs measured after serum deprivation by Western blotting; assay type: functional, cell-based; procedure, shortened: as §1
[5] = Solubility in water; assay type: physicochemical; conditions: buffer
Albumin = Albumin (Homo sapiens, UniProt P02768); test: Binding affinity to human serum albumin; assay type: ADME; conditions: isolated protein
Chain of Albumin (P02768 whole entry): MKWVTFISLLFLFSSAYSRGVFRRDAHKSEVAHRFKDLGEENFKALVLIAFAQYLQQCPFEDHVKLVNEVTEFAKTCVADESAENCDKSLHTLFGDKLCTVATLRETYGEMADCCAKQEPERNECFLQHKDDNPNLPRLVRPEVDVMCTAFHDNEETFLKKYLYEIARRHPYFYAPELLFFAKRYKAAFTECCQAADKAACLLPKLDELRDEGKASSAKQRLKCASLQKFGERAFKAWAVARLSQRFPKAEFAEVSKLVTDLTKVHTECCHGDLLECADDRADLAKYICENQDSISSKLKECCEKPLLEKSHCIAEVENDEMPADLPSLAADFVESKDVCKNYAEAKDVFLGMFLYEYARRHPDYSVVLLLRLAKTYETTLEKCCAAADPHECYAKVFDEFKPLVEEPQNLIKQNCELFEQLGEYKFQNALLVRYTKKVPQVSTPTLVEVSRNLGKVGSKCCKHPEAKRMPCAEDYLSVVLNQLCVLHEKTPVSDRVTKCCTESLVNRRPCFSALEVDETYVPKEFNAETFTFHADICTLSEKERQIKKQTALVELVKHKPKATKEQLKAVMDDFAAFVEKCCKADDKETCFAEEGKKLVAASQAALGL

[6] = target: Toll-like receptor 2 (Homo sapiens) (UniProt O60603); test: Inhibition of TLR2-mediated apoptosis in human HEK293 cells at 100 uM treated for 24 hrs measured after 12 hrs of serum deprivation by TUNEL assay; assay type: cell-based
Chain of Toll-like receptor 2 (Homo sapiens) (O60603 whole entry, the tested form may be a part): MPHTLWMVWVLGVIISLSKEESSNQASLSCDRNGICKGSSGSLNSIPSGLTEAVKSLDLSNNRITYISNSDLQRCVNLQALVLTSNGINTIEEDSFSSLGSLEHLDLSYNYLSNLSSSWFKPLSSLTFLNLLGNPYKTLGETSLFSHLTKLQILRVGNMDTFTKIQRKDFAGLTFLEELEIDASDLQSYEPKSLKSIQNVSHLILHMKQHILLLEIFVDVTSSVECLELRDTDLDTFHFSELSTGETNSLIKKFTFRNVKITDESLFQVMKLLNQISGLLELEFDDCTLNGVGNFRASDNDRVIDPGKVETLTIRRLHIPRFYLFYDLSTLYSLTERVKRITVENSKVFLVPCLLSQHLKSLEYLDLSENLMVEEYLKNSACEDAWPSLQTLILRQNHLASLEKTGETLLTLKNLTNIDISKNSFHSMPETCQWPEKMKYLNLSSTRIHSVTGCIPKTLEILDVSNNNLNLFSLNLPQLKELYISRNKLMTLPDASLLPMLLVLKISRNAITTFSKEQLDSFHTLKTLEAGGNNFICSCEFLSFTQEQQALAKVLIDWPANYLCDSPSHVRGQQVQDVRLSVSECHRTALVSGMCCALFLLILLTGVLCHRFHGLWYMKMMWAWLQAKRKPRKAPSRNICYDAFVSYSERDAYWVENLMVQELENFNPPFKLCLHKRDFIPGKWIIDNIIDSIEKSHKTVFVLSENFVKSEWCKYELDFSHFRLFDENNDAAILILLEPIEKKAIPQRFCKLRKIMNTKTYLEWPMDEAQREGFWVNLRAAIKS
Procedure, shortened: (§2)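 With or without 100 uM for 24 h, then serum deprivation 0, 12 or 24 h, in HEK293 or TLR2/HEK293 cells (RPMI-1640, 10% heat-inactivated FBS). Nucleosomal DNA fragmentation detected by in situ TUNEL kit; apoptotic and total cells counted in random fields to give percent apoptotic cells; mean ± SEM of three independent experiments.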

[7] = target: Toll-like receptor 2 (Homo sapiens) (UniProt O60603); test: Inhibition of TLR2-mediated apoptosis in human HEK293 cells at 100 uM treated for 24 hrs measured after 24 hrs of serum deprivation by TUNEL assay; assay type: cell-based; procedure, shortened: as §2
[8] = target: Toll-like receptor 2 (Homo sapiens) (UniProt O60603); test: Inhibition of TLR2-mediated apoptosis in human HEK293 cells stably transfected with TLR2 at 100 uM treated for 24 hrs measured after 12 hrs of serum deprivation by TUNEL assay; assay type: cell-based; procedure, shortened: as §2
[9] = target: Toll-like receptor 2 (Homo sapiens) (UniProt O60603); test: Inhibition of TLR2-mediated apoptosis in human HEK293 cells stably transfected with TLR2 at 100 uM treated for 24 hrs measured after 24 hrs of serum deprivation by TUNEL assay; assay type: cell-based; procedure, shortened: as §2
[10] = target: Toll-like receptor 2 (Homo sapiens) (UniProt O60603); test: Inhibition of TLR2 in human HEK293 cells stably transfected with TLR2 assessed as decrease in Akt phosphorylation level at Ser473 at 10 uM treated for 24 hrs measured after serum deprivation by Western blotting; assay type: cell-based
Procedure, shortened: (§3)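 Parental HEK293 or TLR2/HEK293 cells (RPMI-1640, 10% heat-inactivated FBS, 37 °C, 5% CO2) exposed to 0, 10 or 100 uM for 24 h, then serum-deprived 0, 12 or 24 h. RIPA lysates of equal cell numbers run on 12% SDS-PAGE; phospho-Akt (Ser473) and total Akt probed by Western blot, milk block, primary antibody overnight at 4 °C.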

[11] = target: Toll-like receptor 2 (Homo sapiens) (UniProt O60603); test: Inhibition of TLR2 in human HEK293 cells stably transfected with TLR2 assessed as decrease in Akt phosphorylation level at Ser473 at 100 uM treated for 24 hrs measured after serum deprivation by Western blotting; assay type: cell-based; procedure, shortened: as §3
[12] = target: Toll-like receptor 2 (Homo sapiens) (UniProt O60603); test: Inhibition of TLR2 in human HEK293 cells assessed as decrease in Akt phosphorylation level at Ser473 at 10 uM treated for 24 hrs measured after serum deprivation by Western blotting; assay type: cell-based; procedure, shortened: as §3
[13] = target: Toll-like receptor 2 (Homo sapiens) (UniProt O60603); test: Inhibition of TLR2 in human HEK293 cells assessed as decrease in Akt phosphorylation level at Ser473 at 100 uM treated for 24 hrs measured after serum deprivation by Western blotting; assay type: cell-based; procedure, shortened: as §3
[14] = target: Toll-like receptor 2 (Homo sapiens) (UniProt O60603); test: Inhibition of TLR2 in human HEK293 cells stably transfected with TLR2 assessed as decrease in GSK3-beta phosphorylation level at 10 uM treated for 24 hrs measured after serum deprivation by Western blotting; assay type: cell-based
Procedure, shortened: (§4)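 Cells given 0, 10 or 100 uM for 24 h before 0, 12 or 24 h serum deprivation; HEK293 and TLR2/HEK293 lines cultured in RPMI-1640 plus 10% heat-inactivated FBS. Harvested cells lysed in RIPA buffer, 12% SDS-PAGE, nitrocellulose transfer, immunoblotted for phospho-GSK3beta and total GSK3beta, ECL read-out; mean ± SEM, three independent experiments.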

[15] = target: Toll-like receptor 2 (Homo sapiens) (UniProt O60603); test: Inhibition of TLR2 in human HEK293 cells stably transfected with TLR2 assessed as decrease in GSK3-beta phosphorylation level at 100 uM treated for 24 hrs measured after serum deprivation by Western blotting; assay type: cell-based; procedure, shortened: as §4
[16] = target: Toll-like receptor 2 (Homo sapiens) (UniProt O60603); test: Inhibition of TLR2 in human HEK293 cells assessed as decrease in GSK3-beta phosphorylation level at 10 uM treated for 24 hrs measured after serum deprivation by Western blotting; assay type: cell-based; procedure, shortened: as §4
[17] = target: Toll-like receptor 2 (Homo sapiens) (UniProt O60603); test: Inhibition of TLR2 in human HEK293 cells assessed as decrease in GSK3-beta phosphorylation level at 100 uM treated for 24 hrs measured after serum deprivation by Western blotting; assay type: cell-based; procedure, shortened: as §4

SMILES | inhibition (HEK293 [1]) | inhibition (HEK293 [2]) | inhibition (HEK293 [3]) | inhibition (HEK293 [4]) | solubility [5] | fold change (FC) (Albumin) | inhibition [6] | inhibition [7] | inhibition [8] | inhibition [9] | Activity [10] | Activity [11] | Activity [12] | Activity [13] | Activity [14] | Activity [15] | Activity [16] | Activity [17]
O=C(O)COc1ccc(/C=C/c2cc(O)cc(O)c2)cc1 | inactive | inactive | inactive | inactive | – | – | – | – | – | – | – | – | – | – | – | – | – | –
O=C(O)CCCCCOc1ccc(/C=C/c2cc(O)cc(O)c2)cc1 [RESVERATROL HEXANOIC ACID] | Active | Active | Active | Active | Soluble | 40 | 11% | 25% | 20% | 49% | Active | Active | inactive | inactive | Active | Active | inactive | inactive
